{"source": "ChEMBL document CHEMBL1145465", "about": "“PhoU is a persistence switch involved in persister formation and tolerance to multiple antibiotics and stresses in Escherichia coli” (2007)", "key": {"Escherichia coli [1]": {"test_system": "Escherichia coli", "assay": "Antibacterial activity against Escherichia coli K12 mutant JHU313 at 25 ug/ml after 48 hrs by disc diffusion method", "assay_type": "functional", "summary_of_the_method": "(§1)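 Kirby-Bauer disc assay: log-phase LB culture was spread on LB agar for confluent growth. 7-mm nitrocellulose discs were soaked in antibiotic at the listed concentration and placed on the agar. After 48 h at 37°C, the diameter of the inhibition zone was measured in mm.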"}, "Escherichia coli [2]": {"test_system": "Escherichia coli", "assay": "Antibacterial activity against Escherichia coli K12 PhoU wild type W3110 at 12.5 ug/ml after 48 hrs by disc diffusion method", "assay_type": "functional", "summary_of_the_method": "(§2)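 Kirby-Bauer disc assay. Log-phase LB broth culture (10⁸ bacteria) was spread on LB agar for confluent growth. 7 mm nitrocellulose discs soaked in antibiotic solution at the listed concentration were placed on the agar. Inhibition zone diameter (mm) was measured after 48 h at 37°C.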"}, "Escherichia coli [3]": {"test_system": "Escherichia coli", "assay": "Antibacterial activity against Escherichia coli K12 mutant JHU313 containing plasmid vector at 50 ug/ml after 48 hrs by disc diffusion method", "assay_type": "functional", "summary_of_the_method": "(§3)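 Kirby-Bauer paper-disc assay: log-phase E. coli (10⁸ bacteria) grown in LB broth, spread on LB agar for confluent growth; 7 mm nitrocellulose discs soaked with antibiotic solution at the listed concentration (μg/ml) placed on surface; incubated 37°C for 48 h; diameter of growth-inhibition zone measured in mm. Strain is the phoU transposon mutant transformed by electroporation with empty vector control.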"}, "Escherichia coli [4]": {"test_system": "Escherichia coli", "assay": "Antibacterial activity against Escherichia coli K12 PhoU wild type W3110 at 25 ug/ml after 48 hrs by disc diffusion method", "assay_type": "functional", "summary_of_the_method": "as §2"}, "Escherichia coli [5]": {"test_system": "Escherichia coli", "assay": "Antibacterial activity against Escherichia coli K12 mutant JHU313 containing plasmid PhoU at 50 ug/ml after 48 hrs by disc diffusion method", "assay_type": "functional", "summary_of_the_method": "as §1"}, "Escherichia coli [6]": {"test_system": "Escherichia coli", "assay": "Antibacterial activity against Escherichia coli K12 mutant JHU313 containing plasmid PhoU at 25 ug/ml after 48 hrs by disc diffusion method", "assay_type": "functional", "summary_of_the_method": "as §1"}, "Escherichia coli [7]": {"test_system": "Escherichia coli", "assay": "Antibacterial activity against Escherichia coli K12 mutant JHU313 containing plasmid vector at 12.5 ug/ml after 48 hrs by disc diffusion method", "assay_type": "functional", "summary_of_the_method": "as §1"}, "Escherichia coli [8]": {"test_system": "Escherichia coli", "assay": "Antibacterial activity against Escherichia coli K12 mutant JHU313 at 12.5 ug/ml after 48 hrs by disc diffusion method", "assay_type": "functional", "summary_of_the_method": "as §1"}, "Escherichia coli [9]": {"test_system": "Escherichia coli", "assay": "Antibacterial activity against Escherichia coli K12 mutant JHU313 containing plasmid vector at 25 ug/ml after 48 hrs by disc diffusion method", "assay_type": "functional", "summary_of_the_method": "as §3"}, "Escherichia coli [10]": {"test_system": "Escherichia coli", "assay": "Antibacterial activity against Escherichia coli K12 mutant JHU313 at 50 ug/ml after 48 hrs by disc diffusion method", "assay_type": "functional", "summary_of_the_method": "as §1"}, "Escherichia coli [11]": {"test_system": "Escherichia coli", "assay": "Antibacterial activity against Escherichia coli K12 mutant JHU313 containing plasmid PhoU at 12.5 ug/ml after 48 hrs by disc diffusion method", "assay_type": "functional", "summary_of_the_method": "as §1"}, "Escherichia coli [12]": {"test_system": "Escherichia coli", "assay": "Antibacterial activity against Escherichia coli K12 PhoU wild type W3110 at 50 ug/ml after 48 hrs by disc diffusion method", "assay_type": "functional", "summary_of_the_method": "as §2"}, "Escherichia coli [13]": {"test_system": "Escherichia coli", "assay": "Antibacterial activity against Escherichia coli K12 containing PhoU mutant assessed as bacterial killing log phase at 3 ug/ml after 6 days", "assay_type": "functional"}, "Escherichia coli [14]": {"test_system": "Escherichia coli", "assay": "Antibacterial activity against Escherichia coli K12 PhoU wild type W3110 assessed as cell count in log phase at […] after 6 days", "assay_type": "functional, organism-based"}, "Escherichia coli [15]": {"test_system": "Escherichia coli", "assay": "Antibacterial activity against Escherichia coli K12 PhoU wild type W3110 assessed as cell count in stationary phase at 2 mg/ml after 6 days"}, "Escherichia coli [16]": {"test_system": "Escherichia coli", "assay": "Antibacterial activity against Escherichia coli K12 containing PhoU mutant assessed as bacterial killing stationary phase at 2 mg/ml after 6 days"}, "Escherichia coli [17]": {"test_system": "Escherichia coli", "assay": "Antibacterial activity against Escherichia coli K12 PhoU wild type W3110 at 0.5 ug/ml after 48 hrs by disc diffusion method", "assay_type": "functional", "summary_of_the_method": "(§4)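 Kirby-Bauer disc assay. Log-phase LB culture (10⁸ bacteria) was spread for confluent growth on LB agar. 7 mm nitrocellulose discs soaked in antibiotic at the listed concentrations were laid on the agar. Inhibition zone diameter (mm) was measured after 48 h at 37°C.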"}, "Escherichia coli [18]": {"test_system": "Escherichia coli", "assay": "Antibacterial activity against Escherichia coli K12 mutant JHU313 containing plasmid PhoU at 0.5 ug/ml after 48 hrs by disc diffusion method", "assay_type": "functional", "summary_of_the_method": "as §1"}, "Escherichia coli [19]": {"test_system": "Escherichia coli", "assay": "Antibacterial activity against Escherichia coli K12 mutant JHU313 at 2 ug/ml after 48 hrs by disc diffusion method", "assay_type": "functional", "summary_of_the_method": "as §1"}, "Escherichia coli [20]": {"test_system": "Escherichia coli", "assay": "Antibacterial activity against Escherichia coli K12 mutant JHU313 at 0.5 ug/ml after 48 hrs by disc diffusion method", "assay_type": "functional", "summary_of_the_method": "as §1"}, "Escherichia coli [21]": {"test_system": "Escherichia coli"}, "Escherichia coli [22]": {"test_system": "Escherichia coli", "assay": "Antibacterial activity against Escherichia coli K12 mutant JHU313 containing plasmid PhoU at 2 ug/ml after 48 hrs by disc diffusion method", "assay_type": "functional", "summary_of_the_method": "as §1"}, "Escherichia coli [23]": {"test_system": "Escherichia coli", "assay": "Antibacterial activity against Escherichia coli K12 mutant JHU313 containing plasmid PhoU after 16 hrs by serial dilution method", "assay_type": "functional", "details": "K12, 16 h", "summary_of_the_method": "(§5)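 Twofold serial antibiotic dilutions in LB broth were seeded with 10⁶–10⁷ bacteria/ml from log-phase culture and incubated 16 h at 37°C. MIC was taken as the lowest concentration with no visible growth. MBC was taken as the concentration giving a 100-fold CFU drop from the inoculum.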"}, "Escherichia coli [24]": {"test_system": "Escherichia coli", "remark": "listed apart in the source"}, "Escherichia coli [25]": {"test_system": "Escherichia coli", "assay": "Antibacterial activity against Escherichia coli K12 mutant JHU313 containing plasmid vector after 16 hrs by serial dilution method", "assay_type": "functional", "details": "K12, 16 h", "summary_of_the_method": "as §5"}, "Escherichia coli [26]": {"test_system": "Escherichia coli", "assay": "Antibacterial activity against Escherichia coli K12 mutant JHU313 containing plasmid vector at 2 ug/ml after 48 hrs by disc diffusion method", "assay_type": "functional", "summary_of_the_method": "as §1"}, "Escherichia coli [27]": {"test_system": "Escherichia coli", "assay": "Antibacterial activity against Escherichia coli K12 PhoU wild type W3110 at 2 ug/ml after 48 hrs by disc diffusion method", "assay_type": "functional", "summary_of_the_method": "as §4"}, "Escherichia coli [28]": {"test_system": "Escherichia coli", "assay": "Antibacterial activity against Escherichia coli K12 PhoU wild type W3110 at 1 ug/ml after 48 hrs by disc diffusion method"}, "Escherichia coli [29]": {"test_system": "Escherichia coli", "assay": "Antibacterial activity against Escherichia coli K12 mutant JHU313 after 16 hrs by serial dilution method", "assay_type": "functional", "details": "K12, 16 h", "summary_of_the_method": "as §5"}, "Escherichia coli [30]": {"test_system": "Escherichia coli", "remark": "listed apart in the source"}, "Escherichia coli [31]": {"test_system": "Escherichia coli", "assay": "Antibacterial activity against Escherichia coli K12 PhoU wild type W3110 after 16 hrs by serial dilution method", "assay_type": "functional", "details": "K12, 16 h", "summary_of_the_method": "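Serial twofold antibiotic dilutions in LB broth; log-phase inoculum 10⁶ to 10⁷ bacteria/ml; 16 h at 37°C. MIC was the lowest concentration with no visible growth. MBC was the concentration giving a 100-fold CFU drop below the seeded inoculum.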"}, "Escherichia coli [32]": {"test_system": "Escherichia coli", "assay": "Antibacterial activity against Escherichia coli K12 mutant JHU313 containing plasmid vector at 0.5 ug/ml after 48 hrs by disc diffusion method", "assay_type": "functional", "summary_of_the_method": "as §1"}}, "note": "The source made the active and inactive calls. The calls are words filed in the database; no cut-off is given here.", "data": [{"compound": "CN(C)[C@@H]1C(O)=C(C(N)=O)C(=O)[C@@]2(O)C(O)=C3C(=O)c4c(O)cccc4[C@@](C)(O)[C@H]3C[C@@H]12", "note": "[TETRACYCLINE]", "values": [{"measurement": "inhibition zone (IZ)", "setting": "Escherichia coli [1]", "value": 32, "unit": "mm"}, {"measurement": "inhibition zone (IZ)", "setting": "Escherichia coli [2]", "value": 22, "unit": "mm"}, {"measurement": "inhibition zone (IZ)", "setting": "Escherichia coli [3]", "value": 34, "unit": "mm"}, {"measurement": "inhibition zone (IZ)", "setting": "Escherichia coli [4]", "value": 23, "unit": "mm"}, {"measurement": "inhibition zone (IZ)", "setting": "Escherichia coli [5]", "value": 32, "unit": "mm"}, {"measurement": "inhibition zone (IZ)", "setting": "Escherichia coli [6]", "value": 32, "unit": "mm"}, {"measurement": "inhibition zone (IZ)", "setting": "Escherichia coli [7]", "value": 34, "unit": "mm"}, {"measurement": "inhibition zone (IZ)", "setting": "Escherichia coli [8]", "value": 26, "unit": "mm"}, {"measurement": "inhibition zone (IZ)", "setting": "Escherichia coli [9]", "value": 34, "unit": "mm"}, {"measurement": "inhibition zone (IZ)", "setting": "Escherichia coli [10]", "value": 32, "unit": "mm"}, {"measurement": "inhibition zone (IZ)", "setting": "Escherichia coli [11]", "value": 30, "unit": "mm"}, {"measurement": "inhibition zone (IZ)", "setting": "Escherichia coli [12]", "value": 23, "unit": "mm"}]}, {"compound": "NC(=O)c1cnccn1", "note": "[PYRAZINAMIDE]", "values": [{"measurement": "CFU", "setting": "Escherichia coli [13]", "value": "1 10^6/ml"}, {"measurement": "Activity", "setting": "Escherichia coli [14]", "value": "Active"}, {"measurement": "CFU", "setting": "Escherichia coli [15]", "value": "6.7 10^6/ml"}, {"measurement": "Activity", "setting": "Escherichia coli [16]", "value": "Active"}]}, {"compound": "COc1cc(Cc2cnc(N)nc2N)cc(OC)c1OC", "note": "[TRIMETHOPRIM]", "values": [{"measurement": "inhibition zone (IZ)", "setting": "Escherichia coli [17]", "value": 24, "unit": "mm"}, {"measurement": "inhibition zone (IZ)", "setting": "Escherichia coli [18]", "value": 32, "unit": "mm"}, {"measurement": "inhibition zone (IZ)", "setting": "Escherichia coli [19]", "value": 42, "unit": "mm"}, {"measurement": "inhibition zone (IZ)", "setting": "Escherichia coli [20]", "value": 31, "unit": "mm"}, {"measurement": "IZ", "setting": "Escherichia coli [21]", "value": 40, "unit": "mm"}, {"measurement": "inhibition zone (IZ)", "setting": "Escherichia coli [22]", "value": 36, "unit": "mm"}, {"measurement": "MBC", "setting": "Escherichia coli [23]", "value": 4, "unit": "µg/mL"}, {"measurement": "MIC", "setting": "Escherichia coli [23]", "value": 2, "unit": "µg/mL"}, {"measurement": "IZ", "setting": "Escherichia coli [24]", "value": 33, "unit": "mm"}, {"measurement": "MBC", "setting": "Escherichia coli [25]", "value": 1, "unit": "µg/mL"}, {"measurement": "MIC", "setting": "Escherichia coli [25]", "value": 0.5, "unit": "µg/mL"}, {"measurement": "inhibition zone (IZ)", "setting": "Escherichia coli [26]", "value": 44, "unit": "mm"}, {"measurement": "inhibition zone (IZ)", "setting": "Escherichia coli [27]", "value": 30, "unit": "mm"}, {"measurement": "IZ", "setting": "Escherichia coli [28]", "value": 26, "unit": "mm"}, {"measurement": "MBC", "setting": "Escherichia coli [29]", "value": 1, "unit": "µg/mL"}, {"measurement": "MIC", "setting": "Escherichia coli [29]", "value": 0.25, "unit": "µg/mL"}, {"measurement": "IZ", "setting": "Escherichia coli [30]", "value": 38, "unit": "mm"}, {"measurement": "MBC", "setting": "Escherichia coli [31]", "value": 8, "unit": "µg/mL"}, {"measurement": "MIC", "setting": "Escherichia coli [31]", "value": 2, "unit": "µg/mL"}, {"measurement": "inhibition zone (IZ)", "setting": "Escherichia coli [32]", "value": 36, "unit": "mm"}]}]}
